KCNK3 block = human KCNK3 channel inhibitors, primary screen, CHO cells, FluxOR thallium flux, B-score | Potassium channel subfamily K member 3 (Homo sapiens), O14649 | FluxOR fluorescence; hits give low values | B-score at 10 µM | 340,000 tested, 0.84% active | AID 602410, 2012;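 active means B-score under library mean minus 4 SD, starting fluorescence ratio at most library mean plus 5 SD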;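 further: more negative B-score means stronger inhibition of thallium flux through KCNK3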
hERG rescue = hERG rescue from dofetilide block, primary screen, cell-based, CHO-hERG, FluxOR thallium flux, dofetilide IC70; Voltage-gated inwardly rectifying potassium channel KCNH2 (Homo sapiens), Q12809; dofetilide IC70 present; activation (rescue from dofetilide block), less the hit threshold, % at 10 µM; 310,000 tested, 0.51% active; AID 1511, 2009;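 active means activation above the mean of controls blocked by dofetilide plus 5 SD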;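 further: thallium influx through hERG after potassium depolarization seen as dye fluorescence rise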
KCNQ1 pot = potentiators or activators of KCNQ1 channel, primary screen, cell-based, thallium flux, high-throughput; Potassium voltage-gated channel subfamily KQT member 1 (Homo sapiens), P51787; CHO-K1 KCNQ1, thallium flux FluxOR fluorescence; hits give high values; B-score at 10 µM; 310,000 tested, 0.35% active;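 active means fluorescence ratio B-score, a plate-corrected score, at least three library SD, with initial intensity B-score within 5 SD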
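Assay system: CHO-K1 cells stably expressing KCNQ1. Medium: assay buffer for compound exposure, DMSO matched across wells. Timing: 37 °C overnight plating, 90-min dark dye load, 20-min compound pretreatment. Signal: kinetic FluxOR fluorescence, 10 s baseline plus 110 s post-stimulus.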
KCNQ1 inh = inhibitors of human KCNQ1 channel, primary screen, cell-based, thallium flux, high-throughput. Potassium voltage-gated channel subfamily KQT member 1 (Homo sapiens), P51787. CHO-K1 KCNQ1, FluxOR thallium flux fluorescence; hits give high values. B-score at 10 µM. 310,000 tested, 1.3% active;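 active means compounds whose thallium flux B-score, printed positive for inhibition, exceeds three library SD while starting fluorescence stays within three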;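 further: channel opened by potassium depolarization with thallium stimulus after 20 min compound exposure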
Kir21 block = inhibitors of mouse Kir2.1 inward-rectifier potassium channel; Inward rectifier potassium channel 2 (Mus musculus), P35561; HEK293-Kir2.1, FluxOR thallium flux fluorescence; hits give low values; B-score at 10 µM; 310,000 tested, 0.85% active; AID 1672, 2009;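 active means fluorescence ratio B-score at or below minus 3 SD of library scores, with starting-brightness B-score within 2 SD, cut at about -4.2 in these data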;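 further: channel flux triggered by added potassium and thallium sulfate stimulus; B-score of peak minus minimum fluorescence over baseline after thallium stimulus; more negative B-score means stronger Kir2.1 block with less thallium influx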
KCNK9 block = KCNK9 potassium channel inhibitors, primary screen, HEK293 cells, thallium flux; FluxOR thallium flux fluorescence; hits give low values; B-score at 10 µM; Potassium channel subfamily K member 9 (Homo sapiens), Q9NPC2; 310,000 tested, 1.2% active; AID 488922, 2010;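 active means ratio B-score over 3 SD below the library mean, with starting fluorescence within 5 SD of its mean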;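 further: negative B-score means less thallium flux so channel inhibition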
Target sequence (Q9NPC2 whole entry, looked up): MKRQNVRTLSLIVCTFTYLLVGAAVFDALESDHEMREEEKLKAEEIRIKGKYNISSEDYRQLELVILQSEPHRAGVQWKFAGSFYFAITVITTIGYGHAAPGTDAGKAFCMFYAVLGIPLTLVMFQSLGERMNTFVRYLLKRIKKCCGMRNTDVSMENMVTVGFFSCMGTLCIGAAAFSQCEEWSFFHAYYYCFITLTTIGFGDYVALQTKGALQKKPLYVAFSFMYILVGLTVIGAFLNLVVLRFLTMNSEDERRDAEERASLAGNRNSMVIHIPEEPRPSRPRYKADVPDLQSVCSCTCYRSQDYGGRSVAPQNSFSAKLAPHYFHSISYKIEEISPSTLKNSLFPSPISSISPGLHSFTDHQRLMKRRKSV
An asterisk follows results filed as active; i = inactive; / = no result given; ! = not active in a repeat. This is a sample that favours compounds with a hit; in the whole collection about 3.7% have one here.

SMILES	KCNK3 block	hERG rescue	KCNQ1 pot	KCNQ1 inh	Kir21 block	KCNK9 block
CCc1cc(=O)oc2c(C)c(O)c(CN3CCCCC3)cc12	i	-12	i	i	0.8	i
CCC(C(=O)OCC(=O)NC(=O)c1ccccc1OC)c1ccccc1 (centres undefined)	i	-15	i	i	-8.1*	i
C=CCc1c(C)nc(-c2ccccc2)nc1N/N=C/c1ccccc1	i	-12	i	6*	0.41	i
COc1cc(OC)cc(C(=O)NCC(=O)OCC(=O)c2cc(C)n(Cc3ccco3)c2C)c1	i	-8	i	i	-0.03	i
Cc1ccc(CN2CCC(C(=O)Nc3cccc(-c4cccc(F)c4)c3)CC2)o1	i	-17	i	i	-5.1*	i
C=CCc1ccccc1OCC(O)CN1CCN(Cc2ccc3c(c2)OCO3)CC1 (centres undefined)	i	-15	i	i	-4.6*!	i
COc1cc(C(=O)NS(=O)(=O)c2ccccc2C)ccc1Cc1cn(C)c2ccc(NC(=O)OC3CCCC3)cc12	/	-33	i	10*	-0.79	i
OC[C@@H](O)C1OC2NC(=S)OC2C1O (some centres undefined)	i	7.7*	i	i	-1.4	i
CCOc1ccc(N=Nc2ccc(O)c3ncccc23)cc1	i	11*	i	i	1.7	i
CCC[C@H](CN[C@@H](CNC)[C@H](C)CC)NCCc1cc(C(F)(F)F)cc(C(F)(F)F)c1	i	-14	i	i	-4.2*	i
CN(c1ccccc1)S(=O)(=O)c1ccc(Cl)c(C(=O)Nc2nc3ccccc3[nH]2)c1	i	-6	i	i	-1.2	-7.1*
COc1cccc(C(C(=O)NC(C)(C)C)N(Cc2ccc(F)cc2)C(=O)CCC(=O)Nc2cc(C)on2)c1OC (centres undefined)	i	-6	i	i	0.6	i
O=C(NC(=S)N1CCCCCC1)c1ccc(Cl)cc1Cl	i	7.0*	21*	i	-0.68	i
Cc1ccc(S(=O)(=O)N2CCCCC2)cc1NC(=O)COC(=O)C1(C)CC1(Cl)Cl (centres undefined)	i	/	/	/	/	/
CC1COCC(C)N1C1=C(Cl)C(=O)c2ccccc2C1=O (centres undefined)	-10*	/	/	/	/	/
COCCn1c(SC(C)C(=O)NCC2CCCO2)nc2sc3c(c2c1=O)CCC3 (centres undefined)	i	-19	i	i	-0.37	i
CC(C)=N/N=C(\c1cccc([N+](=O)[O-])c1)C12CN3CN(CN(C3)C1)C2	i	-10	i	i	0.11	i
S=C(NCc1ccccc1)Nc1ccc(Cl)cc1	i	-6	i	i	-0.44	i
COc1ccccc1C1(CCNC(C)c2cccs2)CCOC(C(C)C)C1 (centres undefined)	i	-12	i	i	-8.9*	i
O=C(Nc1ccccc1)OCCNC1CCCCC1	i	/	/	/	/	/
O=C(NC(=S)Nc1ccccc1N1CCCC1)c1ccco1	i	3	12*	i	1.3	i
CN(C)S(=O)(=O)c1ccc(C(=O)/C=C/c2cccnc2)cc1	i	-2	i	i	-0.61	i
CC(OC(=O)CCc1cc(C(C)(C)C)c(O)c(C(C)(C)C)c1)C(=O)NC1CC1 (centres undefined)	i	-17	i	i	-4.3*	i
COc1ccc(C)cc1NC(=O)C(OC(=O)CNC(=O)c1ccc(Oc2ccccc2)cc1)c1ccccc1 (centres undefined)	i	-15	i	i	1.4	-7.9*
CCc1ccc(-c2csc3nc[nH]c(=O)c23)cc1	i	0	i	i	1.1	i
SMILES	KCNK3 block	hERG rescue	KCNQ1 pot	KCNQ1 inh	Kir21 block	KCNK9 block
CCN(C(=O)CCc1nnc2ccc(NCc3ccco3)nn12)c1ccccc1	i	-8	i	i	1.2	i
N=c1c2c(-c3ccccc3)c(-c3ccccc3)n(Cc3ccccc3)c2ncn1CCCn1ccnc1	i	-20	i	i	-8.7*	i
COc1cc(Cl)ccc1NC(=O)COc1ccccc1C(=O)NN	i	-11	i	i	1.7	i
COc1cc(C2NC(=O)CCC2[N+](=O)[O-])cc(OC)c1OC (centres undefined)	i	-2	i	i	-0.15	i
COc1cc(C(=O)N=c2sc3c(C)ccc(OC)c3n2C)cc(OC)c1OC	i	-9	i	i	0.12	i
S=c1[nH]nc(C2CCCCC2)n1/N=C/c1c(Cl)cccc1Cl	i	-7	i	i	-0.01	i
COc1cccc(C2Nc3ccccc3NC3=C2C(=O)CC(C)(C)C3)c1 (centres undefined)	i	-7	i	i	1.2	i
O=C(NCCCN1CCOCC1)c1cn(-c2ccccc2)nc1-c1cccs1	i	-11	i	i	-4.5*	i
O=c1[nH]c(/C=C/c2ccc(OC(F)F)cc2)nc2c1cnn2-c1ccccc1	i	-7	i	i	-1.9	i
COc1cc(Cl)ccc1OCc1cc(C(=O)N(C)CC2CCCCO2)no1 (centres undefined)	i	-8	i	i	-4.5*	i
Cc1cc(C)c(C)c(S(=O)(=O)N2CCSCC2)c1C	i	-5	i	i	-4.5*	i
C(#CCN1CCCC1)CC(c1ccccc1)c1ccccc1	i	-15	i	i	-10*	i
Cc1ccc2nc(-c3ccccc3)c(CN3CCSCC3)n2c1	i	-10	i	i	0.53	i
c1ccc(Nc2scc(-c3ccccc3)[n+]2Cc2ccco2)cc1	i	-14	i	i	-0.02	i
COc1ccc(-n2cc(-c3ccccc3)c3c(=O)[nH]cnc32)cc1	i	-6	i	i	0.21	i
O=C(Nc1cc([N+](=O)[O-])ccc1Cl)C(Sc1ccccc1)c1ccccc1 (centres undefined)	i	-8	i	i	-2.7	-7.1*
CC1CCN(c2ccc(NC(=S)NC(=O)c3ccco3)cc2)CC1	i	-2	i	i	0.01	i
CCCc1cc(-c2[nH]ncc2-c2ccc3c(c2)OCCCO3)c(O)cc1O	i	-28	i	6*	-0.48	i
Cn1ncc(C#N)c1NC(=O)C1CC(c2ccccc2Cl)=NO1 (centres undefined)	/	-11	i	i	2.5	i
Cc1ccc(NC(=O)COc2cccnc2[N+](=O)[O-])cc1S(=O)(=O)N1CCOCC1	i	4	i	i	-3.4	i
CCCN(CCC)C(=O)CCS(=O)(=O)c1cccc2nsnc12	i	-2	i	i	-4.5*	i
